The data set has as its system MS2 coat protein. The data set is described as follows: apparent Kd, MS2 coat protein; higher = weaker binding; RNA-MaP array; FMN 200 µM where present. Put shortly:
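Designs on Illumina sequencing-chip clusters, transcribed by stalled E. coli RNA polymerase, were exposed to SNAP-549-labelled MS2 coat protein in doubling steps from 0.7 or 1.5 nM up to 3 µM, without and then with constant ligand. The buffer held 100 mM Tris-HCl pH 7.5, 80 mM KCl, 4 mM MgCl2, BSA, DTT, yeast tRNA and Tween-20. Apparent Kd values are medians of filtered per-cluster binding-curve fits to green signal normalised to red-channel RNA signal and control-cluster median Fmax.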

Where [1] appears, read: designed as: OFF switch for flavin mononucleotide, no ligand.
Setting [2] is: ligand present: flavin mononucleotide, designed as: OFF switch for flavin mononucleotide.
Where [3] appears, read: designed as: ON switch for flavin mononucleotide, no ligand.
[4] abbreviates: ligand present: flavin mononucleotide, designed as: ON switch for flavin mononucleotide.

We go through 48 sequences from the EternaBench riboswitch data.

For “GGAUUUACUGAGGAUAUUGCAUCACCCGACUGAUAAGAAGGCAGAACAUGAGGAUCACCCAUGUGGGUCGUCAA”, the apparent Kd (as a rule, the concentration giving half-maximal binding under the conditions of the assay) amounted to 21.9 nM under setting [1] and 28.2 nM under setting [2].
Regarding “GUUGUACGAGGAUAUACAUGAGGAUCACCCAUGUGUGUUGUGGGCGACGUACGUUUAUGUAGAAGGCGUGCGGC”, the “apparent Kd” value is 63.6 nM under setting [1] and 115 nM under setting [2].
Take “GCGGCUCCUGACAUGAGGAUCACCCAUGUUUAAUUAUUAAAUCAGGAUAUCCUCUCGAAACGAGAGGAGAAGGGAUAAGCUGCU”: the “apparent Kd” value amounted to 5.6 nM under setting [3] and 6.44 nM under setting [4].
With “GAGCAGGAAGGAUAUACAUGAGGAUCACCCAUGUACCAUCAAGGCUUUGAUUUUCACGGUAGAAGGUCCCAAUA”, the “apparent Kd” value reads like this: under setting [1], 40.3 nM; under setting [2], 51.4 nM.
Taken in the same sequence, the figures for “AGUGCCUCGAGAGGAUAUAUACAUGAGGAUCACCCAUGUAACGAGGUGGAAACACCUCGAAAUGUAUAGAAGGCUCGAGGCACA” were 28.4 nM and 50 nM.
Taken in the same sequence, the figures for “GGAUAGGACAGAGGAUAUACGUGCUAGAGAUACUAGCAAAAUCUCCUCACAUGAGGAUCACCCAUGUAGAAGGCUGUCCUAUCG” were 9.85 nM and 201 nM.
In the case of “CAGUACUGAGGAUAUACAUGAGGAUCACCCAUGUGCUUUAGCUAGGAUACUAGCACUAGUAGAAGGCAGUACUG”, the “apparent Kd” value runs as follows: under setting [1], 13.9 nM; under setting [2], 23.6 nM.
Taken in the same sequence, the figures for “AUUUUGUCAGGAUAUGAGUAGUAGGAUGAGAGUGCUACUACUUAGAAGGGACAUGAGGAUCACCCAUGUCUUCC” were 14.2 nM and 16.7 nM.
“ACAGAGGCUGACAUGAGGAUCACCCAUGUUAGAUUGUUAUGUCAGGAUAUUGUCUAGCAACUAGACAAGAAGGGACCCUCUGUG”: the “apparent Kd” value under setting [3] was found to be 39.2 nM and the “apparent Kd” value under setting [4] came to 9.69 nM.
The corresponding values for “GACUUGCAGCUAGGAUAUGGGCGAUCACAUGAGGAUCACCCAUGUCAACAUCAAAACAAGAUUAACCAGAAGGAGCCGCGGGCU” are 17.3 nM and 63.9 nM.
“CAGGUAGACUGAGGAUAUACAUCUCUGGGCAAACCAGAGUAAAAUUCGACAUGAGGAUCACCCAUGUAGAAGGCAGUCUGCCUG”: the “apparent Kd” value reads like this: under setting [1], 17 nM; under setting [2], 24.1 nM.
Take “UUAAUUAAUUAAUUAUACAUGAGGAUCACCCAUGUAAGUGAUCAGGAUAUCAGCUCGUGUAGAGCUGAGAAGGGAUACAUGUAA”: the “apparent Kd” value by setting is: under setting [3], 194 nM; under setting [4], 102 nM.
On to “UUAAUUAACAAGAAGGCUAACAUGAGGAUCACCCAUGUUGUACAUGGAUAUAGAGGAUAUUGCUAAUAAUUAUUUAUCAUAAUU”, for which the “apparent Kd” value runs as follows: under setting [1], 25.6 nM; under setting [2], 19 nM.
Take “AUGGACAGCAUAGACACAUAGUAACGAGAAGGUACACAUGAGGAUCACCCAUGUACAGUCAGAAGUAAGGAUAUUGAAUGGUAG”: the “apparent Kd” value under setting [3] worked out at 36.4 nM and the “apparent Kd” value under setting [4] was 27.4 nM.
As to “ACGGUCUUGUCAGGAUAUACAUGAGGAUCACCCAUGUAAUGCGGGUAGGAUAACAAGUCACUUAGGUAGAAGGGACAAGGGACU”, the “apparent Kd” value reads like this: under setting [1], 22.1 nM; under setting [2], 54.6 nM.
On to “AUUUAUGGCCAGAAGGACAUGAGGAUCACCCAUGUAGGAUAUGGACGAUUUUGCUCGGCGGUUUGUUAAGGAAGCACCGGUGGU”, for which the “apparent Kd” value runs as follows: under setting [3], 14.3 nM; under setting [4], 7.23 nM.
On to “GGAUUACGAGGAUAUCGAUUUUAGUACAUGAGGAUCACCCAUGUUGUCCAGGUCUCGUUUCGAGAAGGCGUGAUUC”, for which the “apparent Kd” value under setting [1] was 65.1 nM and the “apparent Kd” value under setting [2] is 48.7 nM.
With “GUAGCAUACCGAGGAUAUUCAGAUAAUAAAUAAACAUGAGGAUCACCCAUGUGGCGAAAGCCUAGGGAGAAGGCGGAAUGCUAC”, the “apparent Kd” value runs as follows: under setting [3], 77 nM; under setting [4], 20.6 nM.
For “CGCAACUCUUCACAUGUAAACAUGAGGAUCACCCAUGUAAUGAGAAGGAGGAAGAAGAGAGAUUCCUAGGAUAUCAGAGUUGCG”, the “apparent Kd” value is 6.83 nM under setting [1] and 6.52 nM under setting [2].
For “UGGCUACAUGAGGAUCACCCAUGUCAGGAUAUGCCGUUGGAUUGCCUUCGUCGUUCGGGUAGAAGGGACUGCGG”, the “apparent Kd” value by setting is: under setting [1], 22.1 nM; under setting [2], 21.5 nM.
With “UUAUUUAUGUAAGGAUAUCGAUGAUAUACGCAUCCGACAUGAGGAUCACCCAUGUUUUAUUUUGUCGAGAAGGUACAUUGUCGG”, the “apparent Kd” value came to 57.8 nM under setting [3] and 57.1 nM under setting [4].
“UUUCGGCAUGUAGGAUAUGGGUCCGAUUAGGAUUUAGAAGGACAUGAGGAUCACCCAUGUGCAUUUAAUUGGUCAUUACCUUUU”: the “apparent Kd” value was determined as 62.9 nM under setting [1] and 74 nM under setting [2].
With “GGCGAACAGGCUAACAUGAGGAUCACCCAUGUGGACUCAUGGUAGGAUAUCGGGAAGGAGGAAACCGAGAAGGGCCGGUGAGCA”, the “apparent Kd” value by setting is: under setting [3], 202 nM; under setting [4], 43.6 nM.
On to “GUCAGCUCGUGAGGAUAUACAUGAUAGAUCGAUUAAUUAAUUAAUUUAACAUGAGGAUCACCCAUGUAGAAGGCACGAGCUGAU”, for which the “apparent Kd” value is, setting by setting: under setting [1], 57.2 nM; under setting [2], 46.6 nM.
With “GUCAUCGCAUGAGGAUAUGCUCGGGUUUCCCGAGCAGAAGGCAUGUCAUAAGACAUGAGGAUCACCCAUGUAGUUAAGAUUGUA”, the “apparent Kd” value runs as follows: under setting [3], 192 nM; under setting [4], 12.5 nM.
Taken in the same sequence, the figures for “UUUACAUGAGGAUCACCCAUGUCUGUCACCCAUGUGUGCAAUCAGGAUAUGAUCUCAAGAAUGAAUUAGAAGGGAUAACAUGAG” were 182 nM and 194 nM.
In the case of “UUGAUAAGGAGAGGAUAUGGACAUGAGGAUCACCCAUGUACAUGGGAAUAUAUACUGAAUUUUUACUAGAAGGCUUACAUAUUU”, the “apparent Kd” value by setting is: under setting [1], 14.7 nM; under setting [2], 13 nM.
For the sequence “UCCACUGCUGAGAAGGGAUACGUCUGGCUCGCAUCAGGAUAUCGAUACAGUGCAGCAUGAGGACAUGAGGAUCACCCAUGUGUG”, the “apparent Kd” value was determined as 104 nM under setting [3] and 68.8 nM under setting [4].
In the case of “UUAUCUUGUCAAGGAUAUGUAGUAUUGAUCUGAAAACAUGAGGAUCACCCAUGUAUAUGGUGGGAACAGAAGGUGAAUGUUGAA”, the “apparent Kd” value is, setting by setting: under setting [1], 823 nM; under setting [2], 727 nM.
For the sequence “GUAAAGUGAGGAUAUGGUAAAUUAAUUAUUAAUUAAUUAAUCCAGAAGGCACAUGAGGAUCACCCAUGUAAUUG”, under setting [2], the “apparent Kd” value came to 39.1 nM.
Turning to “UUACUAUUGCAGAAGGCGCAAUAAUAUAUAAAGUGAGGAUAUGCAACAUGAGGAUCACCCAUGUUUCACCCAUAUGAGGAUCAC”, the “apparent Kd” value reads like this: under setting [1], 6.93 nM; under setting [2], 7.32 nM.
With “GCCAUCGUAUGAGGAUAUGGCACCGAAACGGUGCCAGAAGGCAUGUCGAUAGACAUGAGGAUCACCCAUGUAUUAACGAUGGCA”, the “apparent Kd” value amounted to 1120 nM under setting [3] and 117 nM under setting [4].
Taken in the same sequence, the figures for “CACAUUUUAACAGGAUAUGUAUGGUUGCUUAUUAUUGCAUAUUCAAUUAUUACAGAAGGGUUAUACAUGAGGAUCACCCAUGUG” were 21 nM and 15.5 nM.
As to “AACAAUCUAUCUGAGGAUAUCAUGAAAUAAACAUGAGGAUCACCCAUGUGUAGGAAAACUGCAUAUGAGAAGGCAGAUAGAUUGA”, the “apparent Kd” value is, setting by setting: under setting [3], 930 nM; under setting [4], 43.5 nM.
Taken in the same sequence, the figures for “UUAUACAUUCGAGGAUAUCGGAGAGAAAUCAUUCGAGAAGGCGAUUCAUGAUGUAUUAUCCUGGACAUGAGGAUCACCCAUGUA” were 79.7 nM and 68.5 nM.
For the sequence “ACAAGGCAUGUAGGAUAUCCAUUGCGUCGCGAUGGAGAAGGGCAACACACAUGAGGAUCACCCAUGUGGUCACCCAUGUCGUGU”, the “apparent Kd” value worked out at 55.8 nM under setting [1] and 68.8 nM under setting [2].
Regarding “CUGUAGAUAUCAGGAUAUCUAUUUCCUACAUGAGGAUCACCCAUGUAGGUGAUCACCCAAGUAAAGGAGAAGGGAUAUCUAUAG”, the “apparent Kd” value runs as follows: under setting [3], 65 nM; under setting [4], 23.2 nM.
On to “AGGUGUAGAGGAUAUCGAGUUCUUUACAUGAGGAUCACCCAUGUCCUGGGCACCCAGGACUGAGAAGGCUACACCA”, for which the “apparent Kd” value is, setting by setting: under setting [1], 478 nM; under setting [2], 180 nM.
As for “AUCAGCUCGUCAGGAUAUGCGUCACUGCGUCAGCAGUGUGGUAAGAUCACAUGAGGAUCACCCAUGUAGAAGGGACGAGCUGAU”, the “apparent Kd” value under setting [1] worked out at 9.59 nM and the “apparent Kd” value under setting [2] stood at 88.2 nM.
As to “CCUAAGGACACAGGAUAUAGCGUGGUGGCCGGGCUCCAACGGCGAGCGGCGCUAGAAGGGUGACCACAUGAGGAUCACCCAUGU”, the “apparent Kd” value is, setting by setting: under setting [3], 506 nM; under setting [4], 161 nM.
For “AUGUGGUGCGUAGGAUAUCAUUGAGGGAAACCCUGAGAAGGACGUGAGGACAUGAGGAUCACCCAUGUGGAUCACCCAUGUCAU”, the “apparent Kd” value runs as follows: under setting [1], 196 nM; under setting [2], 253 nM.
For the sequence “UUGAUUAUACAAGGAUAUCAAUUGUAUACAAGUCUUACAUGAGGAUCACCCAUGUUAAAUUUUUUUGAGAAGGUGUGUUGUCAG”, the “apparent Kd” value under setting [3] was found to be 33.9 nM and the “apparent Kd” value under setting [4] came out at 28.5 nM.
For the sequence “AAUAACAGAGGAUAUACUAUUUUAUGUGUUUAUUGUUUUGAACAUGAGGAUCACCCAUGUAGAAGGCUGAAUGA”, the “apparent Kd” value amounted to 29.9 nM under setting [1] and 35.8 nM under setting [2].
In the case of “ACCUUACAUGAGGAUCACCCAUGUCAGGAUAUCUCGGACGGCUGAAAACCAACCGUCCAGAGAAGGGACGAGGA”, the “apparent Kd” value stood at 13.1 nM under setting [1] and 15.2 nM under setting [2].
The corresponding values for “AUCCCGCGAGGAUAUACAUGAGGAUCACCCAUGUAGGUUCUGGAUGGGCGAAAUUUGUGUAGAAGGCGCACCAA” are 33.4 nM and 26.1 nM.
With “GGAGCACAUGAAUACAUGAGGAUCACCCAUGUCGAAUGAUAUGAGGAUAUGGAUCGGAAAACGAUCUAGAAGGCAUAGUGCUCC”, the “apparent Kd” value is, setting by setting: under setting [3], 76.5 nM; under setting [4], 10.2 nM.
Taken in the same sequence, the figures for “CCAACCGGCACCGGUUGAACAUGAGGAUCACCCAUGUACUCCAGAAGGCCGCCCAAGAACGGAGUGGAGGAUAUGGAGGUUCUC” were 15.5 nM and 12 nM.
The corresponding values for “AGCAUUGCUUAGAAGGGAAAUUUAUAAUUUAAUUCAGGAUAUAGAUACAGUACAACAUGAGGACAUGAGGAUCACCCAUGUAUA” are 25.8 nM and 19.3 nM.
